Source: PubChem
Most compounds without a hit are left out; they make up all but 3.1% or so of the library.
rRNA inh HTS = selective bacterial rRNA inhibition in E. coli. E. coli WT GFP vs humanized-ribosome RFP mutants, fluorescence, 24 h; active compounds read low; DMSO median 0, no signal -100. GFP signal change (wild-type ribosome), % (no concentration beside the values). actives 1.6% (n = 350,000). AID 720706;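 active = significant combined selectivity score with lowered wild-type GFP, culture density cut under 30%, mutant RFP and density less affected; inactive = any of these conditions unmet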
SIRT5 inh = blocks human SIRT5 desuccinylation of peptide. Purified SirT5, succinyl-peptide AMC, trypsin-coupled fluorescence. AID 652115. Q9NXA8. actives 1.1% (n = 330,000). inhibition, % at 15 µM; in the data active = inhibition above about 15%
F508del corr = correctors of CFTR F508del function in bronchial epithelial cells | CFBE cells, YFP halide quenching; stimulated with forskolin plus potentiator P3; % fluorescence drop versus neutral controls | activity (quench increase), % at 7.58 µM | actives 0.36% (n = 350,000) | AID 720511;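 active = mean added fluorescence quench of at least 8% versus neutral control, with both replicates also reaching 8%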;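 also: cells transiently co-express mutant CFTR-F508del with the halide-sensitive YFP; corrector assay measuring rescue of mutant channel to the surface after 24 h compound exposure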
S100A4 MyoIIA = blocks human S100A4 binding to myosin IIA peptide | S100A4/TAMRA-MyoIIA peptide fluorescence polarization | inhibition, % at 10.7 µM | actives 0.14% (n = 360,000);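 active = mean inhibition of at least 70% across replicates, with every replicate also reaching that level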
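Compound dosing: one dose per compound; test system: human S100A4 monomer with TAMRA-labelled myosin IIA peptide; probe or stimulus: TAMRA-labelled myosin IIA heavy-chain peptide probe, 5 nM; medium: HEPES buffer with Ca2+, pH 7.2; schedule: 5 min incubation before reading; benchmarks: neutral control DMSO, positive control TFP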
ERAP1 HTS inh = blocks human ERAP1 aminopeptidase activity; Q9NZ08; recombinant ERAP1, Leu-AMC fluorescence, 60 min; inhibition, % at 10.7 µM; actives 0.15% (n = 340,000); AID 652197;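 active = mean replicate inhibition of at least 30%, or all replicates individually reaching that 30% level; inactive = mean below 30% and not every replicate reaching it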
Target sequence (Q9NZ08 whole entry, looked up): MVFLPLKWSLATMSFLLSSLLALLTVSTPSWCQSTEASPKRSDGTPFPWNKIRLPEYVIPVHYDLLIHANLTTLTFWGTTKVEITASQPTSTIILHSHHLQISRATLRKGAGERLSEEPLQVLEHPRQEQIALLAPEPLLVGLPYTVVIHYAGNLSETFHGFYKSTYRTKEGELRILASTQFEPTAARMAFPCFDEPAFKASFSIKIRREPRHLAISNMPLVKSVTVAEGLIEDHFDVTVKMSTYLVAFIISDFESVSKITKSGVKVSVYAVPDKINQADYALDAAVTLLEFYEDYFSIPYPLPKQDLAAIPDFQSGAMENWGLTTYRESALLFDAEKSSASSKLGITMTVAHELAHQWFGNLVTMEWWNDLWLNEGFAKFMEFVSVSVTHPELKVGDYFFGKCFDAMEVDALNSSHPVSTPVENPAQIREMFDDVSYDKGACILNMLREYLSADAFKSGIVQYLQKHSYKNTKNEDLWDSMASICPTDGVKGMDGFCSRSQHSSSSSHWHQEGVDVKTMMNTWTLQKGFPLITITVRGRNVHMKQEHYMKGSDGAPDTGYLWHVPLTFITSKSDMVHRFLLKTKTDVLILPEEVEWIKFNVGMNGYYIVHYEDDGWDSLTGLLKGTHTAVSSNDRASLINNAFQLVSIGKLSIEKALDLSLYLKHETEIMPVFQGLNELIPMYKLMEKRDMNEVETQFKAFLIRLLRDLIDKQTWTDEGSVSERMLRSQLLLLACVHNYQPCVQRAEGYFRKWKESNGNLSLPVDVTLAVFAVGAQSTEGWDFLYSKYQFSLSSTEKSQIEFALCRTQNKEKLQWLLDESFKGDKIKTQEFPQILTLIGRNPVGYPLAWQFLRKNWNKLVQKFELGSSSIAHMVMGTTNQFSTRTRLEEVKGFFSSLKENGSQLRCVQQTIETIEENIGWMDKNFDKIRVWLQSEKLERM
Numbers stand for hits; 0 = inactive; - = not tested or not shown.

SMILES	rRNA inh HTS	SIRT5 inh	F508del corr	S100A4 MyoIIA	ERAP1 HTS inh
CCCCC[C@@H](/C=C/C1C(=O)C=C[C@H]1C/C=C\CCCC(=O)OC)OC(C)=O (stereo partly specified)	-23	0	0	0	0
COc1ccc2c3c(n(C)c2c1)[C@H](CO)N(C)CC31CN(C(=O)c2ccccc2F)C1	0	-	0	0	0
Cc1ccc(-c2cc3ccccc3nc2N)cc1	0	0	-	0	0
COc1ccc(CCNC(=O)c2cc(-c3cc(C)cc(C)c3O)n[nH]2)cc1OC	0	0	0	0	0
CS(=O)(=O)N(CC(=O)N1CCCC1)c1cccc(F)c1	0	101.4	0	0	0
Cc1ccc(Nc2ccc(N)cc2S(=O)(=O)O)cc1	0	56	0	0	0
Cn1cccc1/C=C1\SC(=Nc2ccccc2)NC1=O	0	0	15	0	0
COC(=O)C1=CN(Cc2ccc(OC)c(OC)c2)C=C(C(=O)OC)C1c1ccc(F)cc1	0	18	-	0	0
COc1ccc(NC(=O)Nc2ccc3c(c2)CC(=O)N([C@H](C)CO)C[C@H](C)[C@@H](CN(C)S(=O)(=O)c2ccc(C)cc2)O3)cc1	0	15	0	0	0
Cc1ccc(-c2csc3ncnc(OCC(=O)NC(=O)NCc4ccco4)c23)cc1	-29	0	0	0	0
O=C(CNc1ccc2ccccc2c1)N/N=C/C=C/c1cccc([N+](=O)[O-])c1	-15.1	0	-	0	0
CCOC(=O)c1c(-c2ccc(OC)cc2)csc1NC(=O)CCN1CCOCC1	0	0	0	0	0
O=C(C[C@H]1CC[C@@H]2[C@H](COC[C@@H](O)CN2Cc2cccc(-c3ccncc3)c2)O1)N1CCN(c2ccccc2)CC1	0	0	0	0	0
O=C(NC1CCCCC1)N1CC(=O)N2[C@H](CO)[C@@H](c3ccc(/C=C/c4ccccc4)cc3)[C@@H]2C1	0	0	0	0	0
COc1ccc(OCc2cc(C(=O)NCCN3CCCC(O)C3)no2)c(Cl)c1 (stereo unspecified)	0	0	0	0	0
O=C(Nc1ccc(F)cc1)N1CC(=O)N2[C@H](CO)[C@H](c3ccc(C4=CCCC4)cc3)[C@H]2C1	0	0	0	0	0
COc1ccc(CN2C[C@H](C)[C@@H](OC)CN(C)C(=O)c3cc(NC(=O)C4CC4)ccc3OC[C@@H]2C)cc1	0	0	0	-	-
COc1cccc(CN2c3ccc(Br)cc3C(=O)CS2(=O)=O)c1	-37	0	0	0	0
COCC(=O)N1[C@H](CO)[C@H](c2ccccc2)[C@@H]1CNC(=O)c1ccccn1	0	15	0	0	0
CCCCNC(=O)N1CCN(Cc2ccc(F)cc2)CC1	0	20	0	0	0
CC1CCN(S(=O)(=O)N2CCC(C(=O)N3CCC(N(C)CC4CCCO4)CC3)CC2)CC1 (stereo unspecified)	0	18	0	0	0
CC(=O)Nc1ccc(NC(=O)C(C)OC(=O)C23CC4CC(CC(Cl)(C4)C2)C3)cc1 (stereo unspecified)	-26	0	0	0	0
O=C(NC(=S)Nc1cc([N+](=O)[O-])ccc1O)c1ccc2c(c1)OCO2	0	0	0	0	0
Cc1ccccc1S(=O)(=O)N1C[C@@H](O)COC[C@H]2O[C@H](CC(=O)N3CCC(Cc4ccccc4)CC3)CC[C@@H]21	0	0	0	0	0
Nc1ccc(S(=O)(=O)c2ccc(N)c(N)c2)cc1	0	0	0	0	0
SMILES	rRNA inh HTS	SIRT5 inh	F508del corr	S100A4 MyoIIA	ERAP1 HTS inh
CN(C)CCCNC(=O)[C@@H]1[C@@H](CO)[C@@H]2Cn3c(ccc(-c4cccc(C(=O)N(C)C)c4)c3=O)[C@H]1N2	0	0	0	0	0
CN(C)c1ccc(O)c2c1CC1CC3[C@@H](N(C)C)C(=O)C(C(N)=O)=C(O)[C@]3(O)C(=O)C1=C2O (stereo partly specified)	0	34	0	0	0
O=C(c1cc(COc2ccc3ncccc3c2)on1)N1CCCCCC1	-	0	0	0	0
CCOc1cc(C(=O)OC(C)C(=O)Nc2ccc(S(N)(=O)=O)cc2)ccc1OCC(=O)N1CCOCC1 (stereo unspecified)	0	19.4	0	0	0
CN(c1ccc(OCC(=O)OCC(=O)c2c(N)n(C)c(=O)n(C)c2=O)cc1)S(=O)(=O)c1ccc2ccccc2c1	0	0	0	0	0
Cc1noc(C)c1C(c1ccccc1)c1ccccc1	-47	0	0	0	0
COc1ccc(C#Cc2ccc3c(c2)[C@@H]2[C@@H](CCN2C(=O)C2CCC2)[C@H](CO)N3)cc1	0	17	0	0	0
COc1ccc(CN2CC3(CN(C(=O)c4ccccc4)C3)c3c([nH]c4cc(OC)ccc34)[C@H]2CO)cc1	0	0	0	73	0
O=C(Nc1ccc(S(=O)(=O)N2CCOCC2)cc1)c1cc(-c2cc(Cl)ccc2O)n[nH]1	-38	0	0	0	0
Cn1c(N)c(C(=O)COC(=O)c2cc(S(=O)(=O)N3CCCCC3)ccc2Cl)c(=O)n(C)c1=O	0	0	0	0	0
Cc1c(NC(=O)Nc2ccc([N+](=O)[O-])cc2)c(=O)n(-c2ccccc2)n1C	0	0	0	0	0
CCN(CC)CCn1c2ccccc2c2nc3ccccc3nc21	0	0	24.2	0	0
O=C(Cc1ccncc1)NCC[C@@H]1CC[C@H](NC(=O)C2CC2)[C@@H](CO)O1	0	0	0	0	0
COc1ccc(S(=O)(=O)N(C)C[C@H]2OCCCC[C@H](C)Oc3ccc(NS(=O)(=O)c4ccc(F)cc4)cc3C(=O)N([C@H](C)CO)C[C@H]2C)cc1	0	23	0	0	0
CCCNC(=O)N1CC2(CN(S(=O)(=O)c3cccc(OC)c3)C2)c2c(n(C)c3cc(OC)ccc23)[C@H]1CO	0	-	8.6	-	-
C=CCn1c(-c2sccc2C)n[nH]c1=S	-	0	-	0	0
Cn1cnc(CCNC(=O)C[C@@H]2CC[C@@H]3[C@H](COC[C@H](O)CN3C(=O)C3CCCC3)O2)c1	0	24	0	0	0
